From PubChem BioAssay
OX1R antag-1: OX1R (human) antagonism; O43613; OX1R-expressing cells, FRET antagonist read-out; inhibition, % at 6.6 µM; actives 1.8% (n = 330,000); AID 485270; in the data active means inhibition mostly above about 38%, no sharp cut-off; inactive means mostly below about 40%
MPTP inh: blocks calcium-induced mitochondrial swelling; inhibition, % at 10 µM; actives 1.4% (n = 360,000); isolated mouse mitochondria, Ca2+ swelling absorbance, 30 min;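 active means inhibition of 50% or more, scaled per plate between neutral and stimulator controls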
GPR7 antag: antagonists of human GPR7 (neuropeptides B/W receptor 1) | P48145 | inhibition, % at 4.4 µM | actives 1.1% (n = 290,000) | GPR7-expressing cells, fluorescence antagonist assay | AID 1861; in the data active means inhibition above about 16%, passing the limit was not always enough;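 further: cells stimulated with the agonist NPW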
Target sequence (P48145 whole entry, looked up): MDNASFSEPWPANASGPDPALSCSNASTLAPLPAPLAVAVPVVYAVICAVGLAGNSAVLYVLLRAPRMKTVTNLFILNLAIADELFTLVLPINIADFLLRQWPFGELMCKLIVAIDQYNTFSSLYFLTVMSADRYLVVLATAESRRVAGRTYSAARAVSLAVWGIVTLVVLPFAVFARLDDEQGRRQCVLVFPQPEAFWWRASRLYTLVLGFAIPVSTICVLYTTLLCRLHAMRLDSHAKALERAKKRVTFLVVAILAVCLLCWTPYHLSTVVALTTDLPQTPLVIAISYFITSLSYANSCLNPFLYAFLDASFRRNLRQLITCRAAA
CHO parental Ca: counter-screen for OX1R antagonists: effect in parental CHO cells; parental CHO-K1, ATP-induced calcium, Fluo-8 fluorescence; inhibition, % at 5.6 µM; actives 0.63% (n = 330,000); AID 463079;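 active means inhibition above that plate's mean sample inhibition plus 3 SD, cut at about 26% in these data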
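Assay system: untransfected parental CHO cell line. Also added: ATP agonist challenge. Dosing: one dose, 5.6 µM nominal. Measured by: Fluo-8 fluorescence. Read-out: % inhibition. Benchmarks: ATP wells versus no-ATP DMSO wells. Repeats: no replicates.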
OX1R antag-2: antagonists of human orexin 1 receptor; O43613; CHO/OX1R cells, Fluo-8 calcium fluorescence, orexin A; inhibition, % at 5 µM; actives 0.43% (n = 330,000);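 active means inhibition above its plate's threshold, mean inhibition of all tested compounds on the plate plus 3 SD, cut at about 37% in these data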
MPTP counter: Rhodamine 123 counter-screen of mitochondrial pore hits. AID 624504. actives 78% (n = 5,000). isolated mitochondria, membrane potential, Rhodamine 123 fluorescence. shares compounds with MPTP inh. inhibition, % at 10 µM; in the data active means inhibition above about 22%
MPTP abs DR: MPTP inhibition, dose response swelling confirmation | shares compounds with MPTP inh | isolated mitochondria swelling, absorbance | IC50, µM | actives 58% (n = 780); in the data active means IC50 below about 20 µM
MPTP cs DR: MPTP inhibitor counter-screen activity, dose response; shares compounds with MPTP inh; isolated mitochondria counterscreen, fluorescence read-out; IC50, µM; actives 49% (n = 780); AID 651564; in the data active means IC50 below about 80 µM
Numbers stand for hits; – = inactive; · = no result given; ! = not confirmed by another sample. In the library only some 3.8% were active in any assay of this set; here they are far more common.

SMILES	OX1R antag-1	MPTP inh	GPR7 antag	CHO parental Ca	OX1R antag-2	MPTP counter	others
COc1ccc(NC(=S)NC(NC(=O)CCl)C(Cl)(Cl)Cl)c([N+](=O)[O-])c1 (configuration not stated)	–	–	–	–	–	·
O=C(Nc1ccc(F)cc1)C1CC2CCC1C2 (configuration not stated)	–	–	–	–	–	·
Cc1cc(C(=O)COc2ccccc2C(N)=O)c(C)n1CC1CCCO1 (configuration not stated)	–	93	–	34	–	80
CC(C)(C)c1ccc(CNc2ccc([N+](=O)[O-])cn2)cc1	–	56	–	–	–	75
c1ccc(CN2CCC(Nc3ncnc4sccc34)CC2)cc1	–	–	–	–	–	·
COc1ccc(Cl)cc1NC(=O)C1CC(=O)N(C2CCCCC2)C1 (configuration not stated)	–	–	–	–	–	·
O=C(NCc1ccco1)c1ccccc1NS(=O)(=O)c1ccc(Cl)s1	–	90	–	–	–	79
Cc1cc(/C=N/n2cnnc2)c(C)n1-c1ccc(OCc2ccccc2F)cc1	–	98.2	–	56.1	–	95.8
N#C/C(=C\c1ccc(-c2ccccc2C(=O)O)o1)c1nc2ccccc2[nH]1	–	–	–	–	–	·
Cc1ccccc1CN1CCN(Cc2ccc3cccc(F)c3n2)CC1CCO (configuration not stated)	–	–	–	–	–	·
COc1ccc(OC)c(NC(=S)NCCSc2ccc(C)cc2)c1	–	–	–	–	–	·
COc1ccc(-c2csc(NS(=O)(=O)c3ccc([N+](=O)[O-])cc3)n2)cc1	–	84	–	–	–	78
COc1ccc(-c2cc(=O)n(CCC#N)[nH]2)cc1	–	–	–	–	–	·
Clc1ccc(CNCCC2=CCCCC2)cc1	–	70.5	–	–	–	–	MPTP abs DR=12.6;MPTP cs DR=–
COc1ccccc1C(=O)NCC(c1cccs1)N1CCc2ccccc21 (configuration not stated)	–	–	·	–	–	·
Cc1c(O)ccc(-c2n[nH]c(C(=O)O)c2-c2nc3ccccc3s2)c1O	–	–	–	–	–	·
C=C(C)CNC(=O)c1ccc2nc(Cc3ccc(OC)cc3)oc2c1	–	–	–	–	–	·
CN(C)C(CNc1ccc([N+](=O)[O-])cc1C#N)c1ccccc1 (configuration not stated)	–	–	–	–	–	·
N#C/C(=C/c1ccc(Sc2nc3ccccc3[nH]2)o1)c1cccc(Br)c1	80	84	–	–	–	98
CCCN1CCC(NC(=O)Nc2ccc(Br)cc2)CC1	–	61.4	–	–	–	76.3
O=C(Nc1ccc(Oc2ccc(Cl)cc2)c(Cl)c1)c1cc(I)cc(I)c1O	48.9	105.9	–	–	–	74.4
Cc1ccc(NC(=S)Nc2cccc3ccccc23)cc1F	–	64	–	–	–	84
CC1(c2nnnn2Cc2ccccc2)CCC(=O)N1CCc1ccccc1F (configuration not stated)	·	–	·	·	·	·
Cc1cccc(C(=O)OC(C)C(=O)Nc2ccc(S(=O)(=O)N3CCCC3)cc2)c1O (configuration not stated)	–	–	·	–	–	·
O=C1C=C(NC(=O)Nc2ccc(Cl)c(Cl)c2)CCC1	–	91	–	–	–	98
SMILES	OX1R antag-1	MPTP inh	GPR7 antag	CHO parental Ca	OX1R antag-2	MPTP counter	others
COc1cc(/C=N\NC(=O)C2CC3C=CC2C3)ccc1O (configuration not stated)	–	–	–	–	–	·
CCCCCCCCSc1nnc(CSc2nc3nc(C)cc(C)n3n2)o1	–	87	–	–	–	–	MPTP abs DR=–;MPTP cs DR=50
CC1(C)CC(=O)C2=C(C1)N=C1c3ccccc3C(=O)C1C2c1ccc(Cl)cc1 (configuration not stated)	96	98	–	–	–	–
Cc1ccc(NS(=O)(=O)c2ccc(Cl)s2)nc1	–	–	–	–	–	·
Cc1cc(C)nc(-n2nc(C)c(Br)c2Nc2ccc(Br)cc2)n1	–	–	–	–	–	·
Cc1ccc(NNC(=O)C(O)(c2cccc(C(F)(F)F)c2)c2cccc(C(F)(F)F)c2)cc1	–	72	–	–	–	69
Cc1cc(OCC(=O)Nc2ccc(CN3CCCCC3)cc2)ccc1Cl	–	62.7	–	–	–	–	MPTP abs DR=10.6;MPTP cs DR=26.4
Cc1c(C)n(Cc2ccccc2)c2ccc(C(=O)OCCCN(C)C)cc12	–	78	–	–	–	–
COc1cc(OC)cc(C(=O)Nc2ccn(C)n2)c1	–	–	·	–	–	·
COc1cccc(CNCc2ccc(OC)cc2OC)c1	–	–	–	–	–	·
O=C(NNC(=O)C1CCN(C(=O)Nc2ccccc2)CC1)c1ccc(F)cc1	–	–	·	–	–	·
COC(=O)c1cc(CNC(=O)c2ccc(S(=O)(=O)N(C)c3ccccc3)cc2)ccc1OC	–	–	·	–	–	·
COc1ccc(/C=N/NC(=O)c2sccc2C)c2ccccc12	–	–	·	–	–	·
Cc1ccccc1OCCCCn1cnc2ccccc21	–	92.6	–	49.8	–	88.7
O=C(CSc1nnc2n1CCCN2)c1ccc(Cl)cc1	–	–	–	–	–	·
COC(=O)c1cn[nH]c1NC(=S)Nc1ccc(Cl)c(Cl)c1	–	99	–	–	–	81
Cc1ccc(-c2nc3cccnc3o2)cc1NC(=O)COc1ccc(C(C)(C)C)cc1	–	85	–	40	–	23
FC(F)Oc1ccc(NC(=S)NC2CCSc3ccccc32)cc1 (configuration not stated)	·	83.2	–	·	·	79.0
O=C(NCc1ccc2c(c1)CCO2)Nc1cccc(C(F)(F)F)c1	–	66.9	–	–	–	82.6
CCCCSCCCNC(=O)Nc1ccc(C)c(C)c1	–	–	–	–	–	·
O=C(c1ccc(O)c(Br)c1)c1cc(Br)ccc1O	·	94.1	·	·	·	93.3
Cc1cc(C(=O)CSc2nc3ccccc3[nH]2)c(C)n1Cc1ccco1	77.4	85.9	–	48.9	–	83.2
CC(=O)c1cccc(N=c2scc(-c3ccc(S(=O)(=O)N4CCOCC4)cc3)n2CCO)c1	–	97	–	–	–	87
Cc1cccc(OCCn2cc(/C=N/NC(=O)c3ccncc3)c3ccccc32)c1	–	–	–	–	–	·
N#C/C(=C/c1ccc(Sc2nc3ccccc3[nH]2)o1)c1ccccc1F	53	96	–	–	–	83
Cc1nn(-c2ccccc2)c(C)c1NC(=O)COC(=O)CCOc1ccccc1	–	–	·	–	–	·
COc1ccc(S(=O)(=O)/N=C2/C=CC(=O)C(C)=C2C)cc1	–	–	–	–	–	·
Cc1ccc2nc(SC(C(=O)Nc3ccc(F)cc3)c3ccccc3)[nH]c2c1 (configuration not stated)	–	77	–	–	–	86
